Values joined by “and” are separate entries in the source; they are usually repeats but may differ in a detail not shown here. Identical values can stand only once.

In data set [1] the test system is Canis familiaris. Nature of the data set: Ventricular rate was measured in anesthetized dog at 0.014 dose. The format is functional, Canis lupus familiaris, Heart. The conditions noted are these: in the assay text read “unanesthetized dog” for “anesthetized dog”. Put shortly:
(§1)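 Adult female dogs (6.7–14.5 kg) had two-stage ligation of the left anterior descending coronary artery the day before testing. After control ventricular rate, % ectopic beats and mean arterial pressure were recorded, the drug (HCl salt, isotonic solution) was infused iv without anesthesia at 0.1, 0.5 or 1.0 (mg/kg)/min, mostly 0.5. Infusion continued until the arrhythmia was abolished or cardiovascular/CNS toxicity appeared. Cumulative dose is given in mmol/kg; toxicity included convulsion and P-R prolongation ≥25%.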

Data set [2] can be described thus: Total body clearance was measured at given dose. Format: ADME. Put shortly: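 Blood levels came from the iv-infused dogs, measured by GC-FID after methylene chloride extraction and heptafluorobutyryl derivatization with an internal standard. Total body clearance was total dose divided by the blood-level AUC (zero to infinity); volume of distribution was clearance divided by the elimination rate constant.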

For data set [3], the species on record is Mus musculus. Nature of the data set: Percentage toxicity measured as ataxia. The format is organism-based. The conditions noted are these: in vivo. The essentials:
(§2)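 Mice (groups of 10) were dosed sc with drug in 0.9% saline and watched for 20 min for overt toxicity (ataxia, convulsions, loss of righting reflex, death) before chloroform exposure.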

Data set [4] is filed under the species Canis familiaris. The experiment in a line: (§3) Total dose of the compound. The format is functional, Canis lupus familiaris. The essentials: as §1
For data set [5], the species on record is Mus musculus. Nature of the data set: Percentage toxicity measured as loss of righting reflex. Format: organism-based. The conditions noted are these: in vivo. Put shortly:
as §2

Data set [6] is filed under the species Canis familiaris. Nature of the data set: Blood level was measured in […] at 0.004 dose. The format is functional, Canis lupus familiaris.
A short description of data set [7]: Maximal concentration in dogs after intravenous administration. The conditions noted are these: dog, in vivo.
The nature of data set [8]: Volume of distribution was measured at given dose of 29 umol/kg. The conditions noted are these: in vivo. The format is ADME, organism-based. Put shortly:
(§4)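 In dogs given iv infusions, blood samples were alkaline-extracted (pH 10.3) into methylene chloride and derivatized with heptafluorobutyrylimidazole. Concentrations were measured by GC-FID against an internal standard using standard curves. Clearance was total dose ÷ blood-level AUC (zero to infinity), and volume of distribution was clearance ÷ elimination rate constant.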

The test system of data set [9] is Mus musculus. The experiment in a line: Protection against chloroform induced arrhythmias was measured in mice after sc administration at given dose. The format is functional. Put shortly:
(§5)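 Groups of 10 unanesthetized mice got sc injection of drug in 0.9% saline. After 20 min observation they were placed one by one in chloroform-vapor-saturated air. When breathing stopped, the thorax was opened and the heart inspected by eye; coordinated ventricular contractions counted as protected.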

For data set [10], the species on record is Canis familiaris. Nature of the data set: Ventricular rate was measured in […] at 0.028 dose. The format is functional, Canis lupus familiaris, Heart. The essentials:
as §1

The test system of data set [11] is Canis familiaris. The experiment in a line: % ectopic beats was measured in anesthetized dog at 0.028 dose. The format is functional, Canis lupus familiaris, Heart. To be noted: in the assay text read “unanesthetized” for “anesthetized”. Put shortly:
(§6)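 Adult female dogs (6.7–14.5 kg) had the left anterior descending coronary artery ligated in two stages the day before testing. Dogs were unanesthetized. Ectopic beats (% of ventricular rate) and mean arterial pressure were read at maximal antiarrhythmic effect against the cumulative dose.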

The subject of data set [12] is Canis familiaris. Nature of the data set: % ectopic beats was measured in anesthetized dog at 0.014 dose. The format is functional, Canis lupus familiaris, Heart. To be noted: in the assay text read “unanesthetized” for “anesthetized”. The essentials: as §6
Data set [13] is described as follows: Maximal concentration in dogs after 29 umol/kg intravenous dose. To be noted: dog, in vivo.
For data set [14], the system named is Canis familiaris. The experiment in a line: MABP value was measured in anesthetized dog at given dose. The format is functional, Canis lupus familiaris.
Data set [15] has as its system Mus musculus. Nature of the data set: Protection against chloroform induced arrhythmias in mice after subcutaneous administration at 100 mg/kg dose. The format is functional. Put shortly:
as §5

Data set [16] has as its system Canis familiaris. Nature of the data set: Ventricular rate was measured in anesthetized dog at 0.004 dose. To be noted: in the assay text read “unanesthetized dog” for “anesthetized dog”. Format: functional, Canis lupus familiaris, Heart. The essentials: as §1
Data set [17] in a line: Volume of distribution was measured at given dose of 25 umol/kg. Format: ADME, organism-based. To be noted: in vivo. The essentials:
as §4

The species entered for data set [18] is Mus musculus. The experiment in a line: Percentage toxicity measured as convulsions. The format is organism-based. To be noted: in vivo. Put shortly:
as §2

Data set [19] deals with Canis familiaris. The experiment in a line: Blood level was measured in anesthetized dog at 0.014 dose. The format is functional, Canis lupus familiaris.
Data set [20] is described as follows: Percentage toxicity measured as death of mice. Set-up: concentration or dose not given beside the values. To be noted: mouse, in vivo; read-out: Death. The format is organism-based.
Data set [21] relates to Canis familiaris. Nature of the data set: % ectopic beats was measured in unanesthetized dog at 0.004 dose.
For data set [22], the species on record is Canis familiaris. The description is as §3. The format is functional, Canis lupus familiaris. Put shortly: as §1
This is another data set of the same source.

Turning to `CCN(CC)CCCN1C(=O)CC2(CCCc3ccc(O)cc32)C1=O` (stereo not drawn), the Ventricular rate in the data set on Canis familiaris [1] stood at 150 beats min-1; in the data set filed under Canis familiaris [10] it was 153 beats min-1; in the data set with Canis familiaris [16], 168 beats min-1. Moreover, the ClB in [2] was 6.06 mL/min/kg. The clearance (commonly the volume of plasma or blood freed of the substance per unit of time) in data set [2] (ClB) was found to be 3.81 mL/min/kg. Further, the Ataxia in the data set filed under Mus musculus [3] amounted to 0%. Moreover, the Dose in the data set listed under Canis familiaris [4] came to 29 µM/kg; in the data set listed under Canis familiaris [22] it was 25 µM/kg. Besides, the “Loss of righting reflex” value in the data set filed under Mus musculus [5] turned out to be 0%. Further, the Blood level was 0.019 uM ml-1 in the data set filed under Canis familiaris [6] and 0.01 uM ml-1 with Canis familiaris [19]. Also, the highest concentration (Cmax) (in general, the peak of the concentration-time curve) is 31 µM in data set [7] and 15 µM in [13]. Besides, the distribution volume (Vd) (in general, a proportionality between amount in the body and measured concentration, not a real space) amounted to 1.6 L/kg in data set [8] and 1.58 L/kg in [17]. The 50% effect level with Mus musculus [9] (ED50) was put at a dose of 90 µmol/kg. Besides, the Etopic beats is on record as 6% in the data set on Canis familiaris [11] and 0% with Canis familiaris [12]. For the same compound, the MABP with Canis familiaris [14] is 85 mmHg and 125 mmHg. The Protection in the data set on Mus musculus [15] was 80%. Besides, in the data set filed under Mus musculus [18], the Convulsion stood at 0%. Moreover, the mortality in data set [20] was determined as 0%. The Ectopic beats with Canis familiaris [21] amounted to 3%.

The record behind these values is ChEMBL document CHEMBL1121715, “New antiarrhythmic agents. 4. 1'-(Aminoalkyl)-1,2,3,4-tetrahydronaphthalene-1-spiro-3'-pyrrolidine-2',5'-dione derivatives” (J Med Chem, 1981).
